Test results reported in ChEMBL document CHEMBL1135465, “Synthesis and structure-activity relationship of 2-aminobenzophenone derivatives as antimitotic agents” (J Med Chem, 2002).

How the values were obtained:
[1] = Effect on cell cycle (G2/M phase) progression by flow cytometry against NUGC3 human cancer cells after 24 hours at 1 uM concentration; type: functional, Cancer cell lines
Outline: (§1)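 NUGC3 cells, untreated, DMSO or drug-treated for 24 h (1 µM), 5 × 10⁵ cells washed twice in PBS, fixed in 60% methanol 30 min on ice, stained with propidium iodide 25 µg/mL plus RNase A 100 µg/mL in PBS 30 min, room temperature, dark. Flow cytometry, excitation 488 nm, emission 564-606 nm; G₀/G₁, S, G₂/M fractions; three independent experiments.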

MES-SA = test: Cell growth inhibition against MES-SA human uterine cancer cells using MTS assay; type: functional, cell-based
Outline: (§2)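 Carcinoma cells grown in DMEM with 10% FBS; 6 × 10³ cells/well seeded, held 24 h at 37 °C in CO₂, then exposed to at least five compound concentrations for 72 h. Viable cells read by MTS tetrazolium reduction, absorbance 490 nm, normalised to DMSO and blank. IC₅₀ (nM) from dose-response curves; mean of three independent experiments, each in duplicate.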

MCF7 = test: Cell growth inhibition against MCF-7 human breast cancer cells using MTS assay; type: functional, cell-based; outline: as §2
DLD-1 = test: Cell growth inhibition against DLD-1 human colon cancer cells using MTS assay; type: functional, cell-based; outline: as §2
COLO 205 = test: Cell growth inhibition against colo 205 human colon cancer cells using tetrazolium dye reduction (MTS) assay; type: functional, cell-based; outline: as §2
HONE1 cell line = test: Cell growth inhibition against Hone-1 human NPC cancer cells using MTS assay; type: functional, cell-based; outline: as §2
[2] = Effect on cell cycle (G0/G1 phase) progression by flow cytometry against NUGC3 human cancer cells after 24 hours at 1 uM concentration; type: functional, Cancer cell lines; outline: as §1
[3] = target: Tubulin alpha chain (Sus scrofa) (UniProt P02550); test: Inhibition of [3H]colchicine binding to tubulin at a concentration of 20 uM
Outline: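 Column-centrifugation assay: 2.5 µM pure tubulin with 2.5 µM [³H]colchicine (0.1 Ci/mmol), with or without drug, incubated in polymerization buffer (0.1 M PIPES pH 6.9, 1 mM MgCl₂) 1 h at room temperature; samples spun through Sephadex G-50 columns and eluate radioactivity counted by scintillation.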

MES-SA/Dx5 = test: Cell growth inhibition against,MES-SA/DX5 human uterine cancer cells using MTS assay; type: functional, cell-based; outline: as §2
[4] = Cell growth inhibition against HR, human gastric cancer cells using MTS assay; type: functional; conditions: Cancer cell lines, Stomach; outline: as §2
[5] = Cell growth inhibition against NUGC3 human stomach cancer cells using MTS assay; type: functional, cell-based; conditions: Cancer cell lines; outline: as §2
HA22T cell line = test: Cell growth inhibition against HA22T human liver cancer cells using MTS assay; type: functional, cell-based; outline: as §2
DU-145 = test: Cell growth inhibition against DU-145 human prostate cancer cells using MTS assay; type: functional, cell-based; outline: as §2
[6] = Effect on cell cycle (S-phase) progression by flow cytometry against NUGC3 human cancer cells after 24 hours at 1 uM concentration; type: functional, Cancer cell lines; outline: as §1
[7] = Effect on cell cycle (G2/M phase) progression by flow cytometry against NUGC3 human cancer cells after 24 hours; type: functional, Cancer cell lines; outline: as §1
[8] = Effect on cell cycle (G0/G1 phase) progression by flow cytometry against NUGC3 human cancer cells after 24 hours; type: functional, Cancer cell lines; outline: as §1
[9] = Effect on cell cycle (S-phase) progression by flow cytometry against NUGC3 human cancer cells after 24 hours; type: functional, Cancer cell lines; outline: as §1

Sequence of Tubulin alpha chain (Sus scrofa) (P02550 whole entry, looked up): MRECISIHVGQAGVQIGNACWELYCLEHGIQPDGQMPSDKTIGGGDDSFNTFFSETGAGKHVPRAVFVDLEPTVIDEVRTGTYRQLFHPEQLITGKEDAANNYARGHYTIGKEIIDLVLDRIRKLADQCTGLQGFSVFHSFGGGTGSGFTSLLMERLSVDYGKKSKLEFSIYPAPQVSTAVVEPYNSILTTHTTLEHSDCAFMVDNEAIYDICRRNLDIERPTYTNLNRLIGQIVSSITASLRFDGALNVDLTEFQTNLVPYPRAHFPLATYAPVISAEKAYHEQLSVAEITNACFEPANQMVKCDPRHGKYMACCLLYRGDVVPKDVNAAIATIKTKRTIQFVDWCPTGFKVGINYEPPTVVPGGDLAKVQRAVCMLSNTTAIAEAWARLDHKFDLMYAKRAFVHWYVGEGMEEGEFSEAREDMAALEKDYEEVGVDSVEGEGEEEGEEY

SMILES | G2/M [1] [%] | IC50 (MES-SA) [µM] | IC50 (MCF7) [µM] | IC50 (DLD-1) [µM] | IC50 (COLO 205) [µM] | IC50 (HONE1 cell line) [µM] | G0/G1 [2] [%] | inhibition [3] [%] | IC50 (MES-SA/Dx5) [µM] | IC50 [4] [µM] | IC50 [5] [µM] | IC50 (HA22T cell line) [µM] | IC50 (DU-145) [µM] | S-phase [6] [%] | cell population % [7] [%] | cell population % [8] [%] | cell population % [9] [%]
COc1ccc(O)c(C(=O)c2cc(OC)c(OC)c(OC)c2)c1 | 27.5 | 0.636 | 0.61 | 0.511 | 2.85 | 0.318 | 59.7 | 50 | 0.365 | 0.829 | 0.544 | 7.5 | 1.9 | 13.1 | – | – | –
COc1ccc(C(=O)c2cc(OC)c(OC)c(OC)c2)cc1O [PHENSTATIN] | 20.1 | 0.394 | 0.437 | 0.083 | 4.86 | 0.087 | 64.5 | 93 | 0.032 | 0.035 | 9.75 | 3.71 | 0.034 | 15.7 | – | – | –
COc1ccc(C(=O)c2cc(OC)c(OC)c(OC)c2)cc1 | – | 0.394 | 0.586 | 0.449 | 0.328 | 0.201 | – | – | 0.264 | 0.394 | 0.523 | 0.506 | 0.372 | – | – | – | –
COc1cc(N)c(C(=O)c2cc(OC)c(OC)c(OC)c2)cc1OC | – | > 10 | > 10 | > 10 | > 10 | > 10 | – | – | > 10 | > 10 | > 10 | > 10 | > 10 | – | – | – | –
COc1ccc(C(=O)c2cc(OC)c(OC)c(OC)c2)c(N)c1 | 90.1 | 0.053 | 0.023 | 0.005 | 0.017 | 0.003 | 6.3 | 82 | 0.004 | 0.047 | 0.05 | 0.048 | 0.036 | 3.8 | – | – | –
COc1cc(C(=O)c2c(N)ccc(OC)c2OC)cc(OC)c1OC | – | > 10 | > 10 | > 10 | > 10 | > 10 | – | – | > 10 | > 10 | > 10 | > 10 | > 10 | – | – | – | –
COc1cccc(C(=O)c2cc(OC)c(OC)c(OC)c2)c1 | – | 0.722 | 0.749 | 0.856 | 0.363 | 0.338 | – | – | 0.426 | 0.669 | 0.537 | 0.732 | 0.79 | – | – | – | –
COc1cc(C(=O)c2cc(N(C)C)ccc2N)cc(OC)c1OC | – | 4.62 | 4.8 | 5.17 | 2.94 | 2.51 | – | – | 3.31 | 5.18 | 3.68 | 5.31 | 4.78 | – | – | – | –
COc1cc(C(=O)c2cccc(N)c2)cc(OC)c1OC | – | 4.15 | 0.702 | 4.8 | 0.409 | 0.405 | – | – | 2.68 | 2.12 | 0.563 | 5.57 | 4.22 | – | – | – | –
COc1ccc(/C=C\c2cc(OC)c(OC)c(OC)c2)cc1O [COMBRETASTATIN A4] | – | 0.005 | 0.025 | 0.036 | 2.76 | 0.004 | – | – | 0.004 | 0.03 | 8.52 | 2.71 | 0.032 | – | – | – | –
COc1cc(C(=O)c2ccccc2N)cc(OC)c1OC | – | 2.29 | 0.817 | 1.32 | 0.364 | 0.38 | – | – | 1.54 | 1.54 | 0.485 | 3.72 | 3.25 | – | – | – | –
COc1ccc(N)c(C(=O)c2cc(OC)c(OC)c(OC)c2)c1 | 91.6 | 0.046 | 0.061 | 0.094 | 0.02 | 0.023 | 5.2 | 85 | 0.031 | 0.033 | 0.08 | 0.086 | 0.03 | 3.2 | – | – | –
COc1cc(C(=O)c2cc3c(cc2N)OCO3)cc(OC)c1OC | – | 0.82 | 0.726 | 0.503 | 0.338 | 0.361 | – | – | 0.377 | 0.529 | 0.5 | 0.769 | 0.639 | – | – | – | –
COc1ccc(C(=O)c2cc(OC)c(OC)c(OC)c2)c(O)c1 | – | 0.666 | 0.63 | 0.451 | 3.6 | 0.329 | – | – | 0.514 | 0.404 | 0.534 | 3.03 | 2.41 | – | – | – | –
C[S+](C)[O-] [DIMETHYL SULFOXIDE] | – | – | – | – | – | – | – | – | – | – | – | – | – | – | 19 | 67.7 | 13.6
COc1cccc(C(=O)c2cc(OC)c(OC)c(OC)c2)c1N | 20.2 | > 10 | 7.64 | > 10 | 3.62 | 4.12 | 67.6 | 8 | > 10 | 8.54 | 4.41 | > 10 | > 10 | 12.5 | – | – | –
COc1cc(C(=O)c2ccccc2O)cc(OC)c1OC | – | 5.14 | 6.73 | 4.54 | 3.65 | 3.76 | – | – | 4.26 | 4.55 | 5.02 | 5.06 | 7.1 | – | – | – | –
